Test [1] addresses Tyrosine-protein kinase JAK2 (Homo sapiens) (UniProt O60674). The experiment in a line: Inhibition of Jak2 at 5 uM assessed as remaining activity. The essentials:
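Panel of 20 recombinant kinases, profiled by a commercial vendor.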

The test system of test [2] is PC-3. The experiment in a line: Reduction in YB-1 concentration in human PC3 cells expressing constitutively active ILK after 24 hrs by Western blot analysis. Type of test: functional, cell-based. The essentials: (§1)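 PC-3 versus stable PC-3/CA-ILK, or SKBR3 versus transient SKBR3/CA-ILK (electroporation, used 48 h after), treated 24 h in 5% FBS medium; immunoblotting with ECL; representative of three experiments.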

Test [3] concerns SK-BR-3. The experiment in a line: Reduction in YB-1 concentration in human SKBR3 cells after 24 hrs by Western blot analysis. Type of test: functional, cell-based. In outline:
as §1

In test [4] the test system is 3-phosphoinositide dependent protein kinase-2, PDK2. The experiment in a line: Inhibition of PDK2 in human MDA-MB-231 cells assessed as Akt Ser-473 dephosphorylation by Western blot analysis. Type of test: functional, cell-based. The essentials:
(§2)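 Cells exposed 24 h in 5% FBS medium, final DMSO 0.1%; lysed in 1% SDS/10 mM EDTA/50 mM Tris pH 8.1, equal protein on SDS-PAGE, nitrocellulose, primary antibody 1:1000 at 4°C for 2 h, HRP secondary 1:5000, ECL detection; blots representative of three independent experiments.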

The target of test [5] is Mast/stem cell growth factor receptor Kit (Homo sapiens) (UniProt P10721). The experiment in a line: Inhibition of cKit at 5 uM assessed as remaining activity.
Sequence of Mast/stem cell growth factor receptor Kit (Homo sapiens) (P10721 whole entry): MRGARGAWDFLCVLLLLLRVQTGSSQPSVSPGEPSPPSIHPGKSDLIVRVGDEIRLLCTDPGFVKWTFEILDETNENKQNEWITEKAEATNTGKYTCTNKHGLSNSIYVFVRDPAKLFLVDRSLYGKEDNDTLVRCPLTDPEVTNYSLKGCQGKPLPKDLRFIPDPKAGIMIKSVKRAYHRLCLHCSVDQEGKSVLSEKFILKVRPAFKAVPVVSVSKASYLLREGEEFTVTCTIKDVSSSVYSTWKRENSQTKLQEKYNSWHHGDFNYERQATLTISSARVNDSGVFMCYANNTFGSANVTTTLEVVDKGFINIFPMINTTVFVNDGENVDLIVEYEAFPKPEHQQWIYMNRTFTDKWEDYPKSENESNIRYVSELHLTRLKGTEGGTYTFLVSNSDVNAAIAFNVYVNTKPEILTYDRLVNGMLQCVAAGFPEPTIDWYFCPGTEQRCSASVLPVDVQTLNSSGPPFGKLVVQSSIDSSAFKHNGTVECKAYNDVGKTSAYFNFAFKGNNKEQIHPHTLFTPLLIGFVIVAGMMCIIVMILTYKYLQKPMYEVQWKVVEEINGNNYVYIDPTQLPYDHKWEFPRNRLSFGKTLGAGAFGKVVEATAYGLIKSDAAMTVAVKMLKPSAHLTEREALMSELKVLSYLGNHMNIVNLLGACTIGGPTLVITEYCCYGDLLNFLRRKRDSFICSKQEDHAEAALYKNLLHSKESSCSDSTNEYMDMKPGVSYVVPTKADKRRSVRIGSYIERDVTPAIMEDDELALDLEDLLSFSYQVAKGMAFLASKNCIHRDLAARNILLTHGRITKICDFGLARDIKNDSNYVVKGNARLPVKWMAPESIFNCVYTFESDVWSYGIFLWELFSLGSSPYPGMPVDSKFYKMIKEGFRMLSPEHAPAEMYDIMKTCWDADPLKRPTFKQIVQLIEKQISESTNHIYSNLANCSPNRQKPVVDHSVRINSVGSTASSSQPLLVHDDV
In test [6] the test system is MDA-MB-468. The experiment in a line: Antiproliferative activity against human MDA-MB-468 cells assessed as suppression of cell viability by MTT assay. It counts as functional, cell-based. The essentials: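 Cancer lines seeded 5000/well and nonmalignant PrEC/MEC 8000/well in 10% FBS, 24 h before treatment. Compound exposure 24 h in 5% FBS medium, 0.1% final DMSO. MTT (0.25 mg/mL) for 1 h at 37°C, dye solubilized in DMSO, absorbance read at 570 nm. Mean ± SD, n = 6.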
(In general: Tetrazolium assays rely on reduction of a dye to a coloured formazan, in cell work by metabolically active cells.)

The test system of test [7] is PC-3. Kind of test: Reduction in YB-1 mRNA expression in human PC3 cells after 24 hrs by RT-PCR analysis. It counts as functional, cell-based. The essentials: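 PC-3, PC-3/CA-ILK, SKBR3 and SKBR3/CA-ILK cells treated 24 h in 5% FBS medium; total RNA from 1 × 10^6 cells by Trizol, 1 μg reverse-transcribed, then PCR with gene-specific primers and β-actin reference.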

The target of test [8] is T1, 3-phosphoinositide-dependent protein kinase 1 (Homo sapiens) (UniProt O15530).
T1 sequence (whole entry): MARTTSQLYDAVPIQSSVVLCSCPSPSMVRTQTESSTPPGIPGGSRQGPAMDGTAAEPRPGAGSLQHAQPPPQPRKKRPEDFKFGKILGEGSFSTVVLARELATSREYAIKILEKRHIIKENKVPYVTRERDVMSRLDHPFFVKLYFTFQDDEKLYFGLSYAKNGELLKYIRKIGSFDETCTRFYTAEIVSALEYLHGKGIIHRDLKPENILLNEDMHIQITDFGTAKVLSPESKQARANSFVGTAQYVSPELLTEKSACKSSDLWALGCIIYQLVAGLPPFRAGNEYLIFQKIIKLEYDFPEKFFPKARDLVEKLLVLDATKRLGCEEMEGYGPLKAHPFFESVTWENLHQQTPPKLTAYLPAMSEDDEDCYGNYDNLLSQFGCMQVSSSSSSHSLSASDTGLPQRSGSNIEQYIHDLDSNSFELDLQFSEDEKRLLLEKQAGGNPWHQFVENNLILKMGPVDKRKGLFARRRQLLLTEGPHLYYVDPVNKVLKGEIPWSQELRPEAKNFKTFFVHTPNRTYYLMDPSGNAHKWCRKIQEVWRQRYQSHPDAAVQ
Kind of test: Inhibition of PDK2 in human MDA-MB-231 cells assessed as Akt Thr-308 dephosphorylation by Western blot analysis. It counts as functional, cell-based. In outline: as §2
Background: Immunoblotting shows a protein as a band on a membrane.

The target of test [9] is T2, Scaffold protein ILK (Homo sapiens) (UniProt Q13418).
T2 sequence (whole entry): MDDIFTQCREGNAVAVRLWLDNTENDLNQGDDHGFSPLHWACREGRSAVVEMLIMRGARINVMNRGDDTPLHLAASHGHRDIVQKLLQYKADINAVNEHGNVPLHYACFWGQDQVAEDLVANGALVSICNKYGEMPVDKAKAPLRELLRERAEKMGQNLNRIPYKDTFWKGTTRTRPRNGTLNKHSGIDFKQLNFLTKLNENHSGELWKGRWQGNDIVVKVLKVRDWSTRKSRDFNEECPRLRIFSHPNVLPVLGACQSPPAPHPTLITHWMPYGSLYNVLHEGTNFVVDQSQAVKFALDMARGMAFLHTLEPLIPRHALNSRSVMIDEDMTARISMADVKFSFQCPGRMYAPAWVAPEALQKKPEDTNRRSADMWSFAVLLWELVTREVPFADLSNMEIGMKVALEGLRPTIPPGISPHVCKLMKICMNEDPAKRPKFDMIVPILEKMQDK
The experiment in a line: Inhibition of ILK in human PC3 cells assessed as decrease in GSK3-beta phosphorylation by Western blot analysis. Type of test: cell-based. The conditions noted are these: PC-3. The essentials:
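PC-3 and MDA-MB-231 cells exposed 24 h in 5% FBS medium across a concentration series. Phospho-GSK3β (Ser9) and phospho-MLC (Thr18/Ser19) detected by immunoblot: SDS lysis, primary 1:1000 at 4°C for 2 h, HRP secondary, ECL. Representative of three experiments.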

Test [10] addresses Rapamycin-insensitive companion of mTOR (Homo sapiens) (UniProt Q6R327). The experiment in a line: Inhibition of mTORC2 in human MDA-MB-231 cells assessed as PKCalpha phosphorylation by Western blot analysis. It counts as cell-based. In outline:
as §2

For test [11], the target named is Ribosomal protein S6 kinase beta-1 (Homo sapiens) (UniProt P23443). The experiment in a line: Inhibition of p70S6K in human PC3 cells assessed as decrease in phosphorylated S6 by Western blot analysis. Type of test: cell-based. The conditions noted are these: PC-3. The essentials:
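PC-3 cells (parental, or stable GFP-CA-ILK clones selected with G418 250 μg/mL and GFP sorting) exposed 24 h in 5% FBS medium; SDS lysis, immunoblot at 1:1000 primary, ECL; representative of three experiments.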

In test [12] the target is Focal adhesion kinase 1 (Homo sapiens) (UniProt Q05397). Kind of test: Inhibition of FAK in human PC3 cells assessed as decrease in auto-phosphorylation at Tyr-397 by Western blot analysis. It counts as cell-based. Conditions: PC-3. The essentials:
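PC-3 cells exposed to graded concentrations for 24 h in 5% FBS medium. Immunoblotting for phospho-Tyr397-FAK, ERK1/2, p38 and JNK. Lysis in 1% SDS buffer, primary antibody 1:1000 at 4°C for 2 h, ECL. Three independent experiments.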

In test [13] the test system is PC-3. Kind of test: Induction of apoptosis in human PC3 cells assessed as early apoptotic cells at 3 uM by annexin V/PI staining (reference value: 5.6%). It counts as functional.
Test [14] deals with T2, Scaffold protein ILK (Homo sapiens). Kind of test: (§3) Inhibition of human ILK activity assessed myelin basic protein phosphorylation by radiometric kinase assay in the presence of [gamma 32P]ATP. The essentials:
(§4)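 ILK immunoprecipitated from EGF-pretreated (100 ng/mL, 2 h) PC-3 lysates with protein A/G agarose; reaction in 25 μL with 5 μg MBP and 2.5 μCi [γ-32P]ATP, 30°C for 25 min; SDS-PAGE, autoradiography, densitometry versus DMSO control; mean ± SD, n = 3.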

For test [15], the target named is Scaffold protein ILK (Homo sapiens, UniProt Q13418). Described as §3. In outline: as §4

Calls of active or inactive are those of the source. No cut-off for these calls is given here.

Sequence of Rapamycin-insensitive companion of mTOR (Homo sapiens) (Q6R327 whole entry): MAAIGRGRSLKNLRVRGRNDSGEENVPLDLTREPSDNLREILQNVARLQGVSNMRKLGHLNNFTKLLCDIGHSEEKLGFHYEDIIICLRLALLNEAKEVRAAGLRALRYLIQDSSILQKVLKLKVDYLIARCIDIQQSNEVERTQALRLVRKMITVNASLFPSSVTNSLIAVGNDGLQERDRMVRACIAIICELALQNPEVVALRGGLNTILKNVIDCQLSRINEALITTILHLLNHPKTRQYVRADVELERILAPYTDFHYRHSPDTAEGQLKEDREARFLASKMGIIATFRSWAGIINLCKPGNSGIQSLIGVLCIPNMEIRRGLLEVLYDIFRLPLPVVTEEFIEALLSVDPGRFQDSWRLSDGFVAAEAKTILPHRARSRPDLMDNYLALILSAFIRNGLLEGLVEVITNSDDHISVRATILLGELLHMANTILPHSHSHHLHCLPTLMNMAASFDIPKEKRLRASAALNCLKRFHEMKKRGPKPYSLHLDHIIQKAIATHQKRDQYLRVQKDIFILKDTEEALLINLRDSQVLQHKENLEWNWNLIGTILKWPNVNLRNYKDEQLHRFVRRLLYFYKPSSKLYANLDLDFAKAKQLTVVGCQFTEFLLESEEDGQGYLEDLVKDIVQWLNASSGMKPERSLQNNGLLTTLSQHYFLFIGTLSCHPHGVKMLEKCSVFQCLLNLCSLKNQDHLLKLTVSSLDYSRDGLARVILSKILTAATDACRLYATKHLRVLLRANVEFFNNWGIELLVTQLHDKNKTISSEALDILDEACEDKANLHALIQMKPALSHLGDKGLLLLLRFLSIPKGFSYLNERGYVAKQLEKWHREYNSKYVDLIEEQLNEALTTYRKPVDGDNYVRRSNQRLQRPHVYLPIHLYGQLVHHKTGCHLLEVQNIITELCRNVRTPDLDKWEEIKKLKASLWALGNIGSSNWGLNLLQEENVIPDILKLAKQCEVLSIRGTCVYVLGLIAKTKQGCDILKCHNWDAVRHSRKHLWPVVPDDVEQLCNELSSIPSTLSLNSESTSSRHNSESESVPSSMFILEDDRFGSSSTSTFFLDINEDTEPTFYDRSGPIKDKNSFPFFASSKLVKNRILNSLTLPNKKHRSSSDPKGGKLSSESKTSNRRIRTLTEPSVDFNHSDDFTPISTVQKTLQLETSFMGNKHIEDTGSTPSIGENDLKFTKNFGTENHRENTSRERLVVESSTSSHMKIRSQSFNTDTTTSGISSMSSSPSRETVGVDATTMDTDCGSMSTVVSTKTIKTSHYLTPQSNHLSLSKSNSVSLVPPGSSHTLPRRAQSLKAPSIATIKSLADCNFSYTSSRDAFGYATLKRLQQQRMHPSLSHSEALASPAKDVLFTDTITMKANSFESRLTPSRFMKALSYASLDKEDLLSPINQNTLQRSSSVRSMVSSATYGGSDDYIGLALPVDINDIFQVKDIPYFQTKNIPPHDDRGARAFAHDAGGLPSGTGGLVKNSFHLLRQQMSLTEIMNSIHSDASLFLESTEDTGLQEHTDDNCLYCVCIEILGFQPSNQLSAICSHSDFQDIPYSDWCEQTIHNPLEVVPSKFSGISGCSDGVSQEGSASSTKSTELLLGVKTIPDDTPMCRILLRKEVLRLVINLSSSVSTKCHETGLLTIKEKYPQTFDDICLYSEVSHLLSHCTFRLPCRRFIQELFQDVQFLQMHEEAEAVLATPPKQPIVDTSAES
Sequence of Tyrosine-protein kinase JAK2 (Homo sapiens) (O60674 whole entry): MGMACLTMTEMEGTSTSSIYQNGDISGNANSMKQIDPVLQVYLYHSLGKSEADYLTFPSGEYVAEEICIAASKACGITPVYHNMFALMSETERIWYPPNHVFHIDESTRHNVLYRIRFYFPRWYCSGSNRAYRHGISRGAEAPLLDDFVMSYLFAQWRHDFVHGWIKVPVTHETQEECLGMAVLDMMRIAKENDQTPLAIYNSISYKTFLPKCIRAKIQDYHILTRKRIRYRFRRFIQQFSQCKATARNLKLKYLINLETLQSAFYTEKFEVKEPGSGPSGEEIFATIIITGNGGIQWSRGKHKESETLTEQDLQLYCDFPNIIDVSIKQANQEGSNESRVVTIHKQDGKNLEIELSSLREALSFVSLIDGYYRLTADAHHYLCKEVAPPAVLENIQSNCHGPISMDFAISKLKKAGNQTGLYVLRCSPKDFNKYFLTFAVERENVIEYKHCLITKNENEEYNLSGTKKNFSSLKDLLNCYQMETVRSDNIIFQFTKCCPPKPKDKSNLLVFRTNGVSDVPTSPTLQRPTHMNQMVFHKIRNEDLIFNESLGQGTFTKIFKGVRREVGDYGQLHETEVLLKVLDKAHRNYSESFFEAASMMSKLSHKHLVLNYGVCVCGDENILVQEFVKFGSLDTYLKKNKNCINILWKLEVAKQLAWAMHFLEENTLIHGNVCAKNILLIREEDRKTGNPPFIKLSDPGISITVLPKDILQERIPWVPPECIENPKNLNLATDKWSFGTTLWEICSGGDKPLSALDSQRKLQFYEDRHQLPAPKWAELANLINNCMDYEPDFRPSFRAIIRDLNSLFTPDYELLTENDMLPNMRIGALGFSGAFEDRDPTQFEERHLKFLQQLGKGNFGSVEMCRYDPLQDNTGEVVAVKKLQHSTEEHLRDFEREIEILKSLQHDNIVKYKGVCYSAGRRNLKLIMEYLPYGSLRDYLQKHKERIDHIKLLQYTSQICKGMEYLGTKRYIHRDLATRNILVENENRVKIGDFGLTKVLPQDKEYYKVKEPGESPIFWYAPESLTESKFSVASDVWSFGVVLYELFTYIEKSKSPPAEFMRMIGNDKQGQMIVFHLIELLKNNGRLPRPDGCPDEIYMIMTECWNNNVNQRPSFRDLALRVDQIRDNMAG
Sequence of Ribosomal protein S6 kinase beta-1 (Homo sapiens) (P23443 whole entry, looked up): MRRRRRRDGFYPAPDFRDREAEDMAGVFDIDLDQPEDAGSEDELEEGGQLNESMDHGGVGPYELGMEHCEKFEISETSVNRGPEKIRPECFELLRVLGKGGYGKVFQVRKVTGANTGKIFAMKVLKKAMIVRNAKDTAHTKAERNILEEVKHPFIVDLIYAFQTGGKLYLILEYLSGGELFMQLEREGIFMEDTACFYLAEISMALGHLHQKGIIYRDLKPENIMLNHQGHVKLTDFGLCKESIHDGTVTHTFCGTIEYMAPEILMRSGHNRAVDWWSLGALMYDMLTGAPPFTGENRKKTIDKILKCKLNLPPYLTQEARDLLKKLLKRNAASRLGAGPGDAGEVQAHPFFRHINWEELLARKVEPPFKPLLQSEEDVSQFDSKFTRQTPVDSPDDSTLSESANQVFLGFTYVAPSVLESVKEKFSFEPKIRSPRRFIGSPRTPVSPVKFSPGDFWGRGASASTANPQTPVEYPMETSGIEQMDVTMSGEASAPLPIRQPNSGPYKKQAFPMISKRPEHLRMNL

A word on the IC50: it is the concentration that gives 50% inhibition. Turning to `CNC(=O)CCc1cc(-c2ccc(-c3ccc(C(F)(F)F)cc3)cc2)n(-c2ccc(N3CCNCC3)cc2)n1`, the Activity is 114% in test [1]; “Dose-dependent effect” in [3]; 100% in test [5]; “Dose-dependent effect” in test [7]; 12.1% in test [13]. Besides, in test [2], the result was inactive. The inhibition result in test [4] and in [14] was “Dose-dependent effect” throughout. Further, the IC50 in test [6] amounted to 1500 nM; in test [15], 600 nM. Further, the inhibition entry in test [8], in test [10] and in [12] was “inactive” in each case. Also, the inhibition result in test [9] and in [11] was “Active” in each case.
